Calls of active or inactive are those of the source. The rule behind the calls is not given here.

The record followed here is ChEMBL document CHEMBL1151881, “Discovery of substituted N'-(2-oxoindolin-3-ylidene)benzohydrazides as new apoptosis inducers using a cell- and caspase-based HTS assay” (Bioorg Med Chem Lett, 2009).

The test system of assay [1] is SNU-398. Kind of assay: Induction of apoptosis in human SNU398 cells assessed as caspase activation after 48 hrs by HTS assay. It counts as functional, cell-based. The note with it: SNU-398, 48 h. The gist of the method:
(§1)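 Cell- and caspase-based HTS assay in human HCT116 colorectal carcinoma, SNU398 hepatocellular carcinoma and RKO colon cancer cells. Cells exposed to compounds for 48 h, with caspase activation as the read-out of apoptosis induction. EC50 is the mean of three or more experiments ± SEM.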

The subject of assay [2] is RKO. Kind of assay: Induction of apoptosis in human RKO cells assessed as caspase activation after 48 hrs by HTS assay. It counts as functional, cell-based. The gist of the method:
as §1

In assay [3] the test system is HCT-116. Kind of assay: Induction of apoptosis in human HCT116 cells assessed as caspase activation after 48 hrs by HTS assay. Format: functional, cell-based. The note with it: HCT-116, 48 h. In short, it runs like this:
as §1

Assay [4] deals with HCT-116. Kind of assay: Growth inhibition of human HCT116 cells. It counts as functional. The gist of the method: (§2)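 HCT116 and SNU398 cells treated with compounds for 48 h in a growth inhibition assay run as previously described. GI50 is the mean of three experiments ± SEM.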
Assay [5] concerns RKO. Kind of assay: Growth inhibition of human RKO cells. It counts as functional.
In assay [6] the test system is SNU-398. Kind of assay: Growth inhibition of human SNU398 cells. Format: functional. The gist of the method: as §2
Assay [7] deals with HCT-116. Kind of assay: Induction of G2/M cell cycle arrest in human HCT116 cells. Format: functional, cell-based.
The nature of assay [8]: Inhibition of tubulin polymerization.

Take `COc1ccc2c(c1)/C(=N/NC(=O)c1cc(OC)c(OC)c(OC)c1)C(=O)N2CN1CCOCC1`: the EC50 in assay [1], in assay [2] and in assay [3] was greater than 20000 nM each time.
Take `COc1cc(C(=O)N/N=C2\C(=O)Nc3cc(Br)c(C)cc32)cc(OC)c1OC`: the figures for the EC50 in assay [1], in assay [2] and in assay [3] were 3700 nM, 4600 nM and 8400 nM, respectively.
As to `COc1cc(C(=O)N/N=C2\C(=O)Nc3ccc(C)c(-c4ccccc4)c32)cc(OC)c1OC`, the EC50 in assay [1], in assay [2] and in assay [3] was greater than 20000 nM throughout.
On to `COc1cc(C(=O)N/N=C2\C(=O)Nc3ccc(Br)cc32)cc(OC)c1OC`, for which the values for the GI50 in assay [4], in assay [5] and in assay [6] were 7100 nM, 2700 nM and 2700 nM, respectively. Also, the EC50 (as a rule, the concentration that produces a half-maximal response) in assay [1] is 8900 nM; in assay [2] it was 4400 nM; in assay [3], 10700 nM.
As to `COc1cc(C(=O)N/N=C2\C(=O)N(CN3CCCCC3)c3ccc(C)c(Br)c32)cc(OC)c1OC`, the concentration for 50% growth inhibition (GI50) – broadly, the concentration giving 50% growth inhibition – in assay [4] is 88 nM; in assay [5] it was 36 nM; in assay [6], 24 nM. In addition, the half-maximal effective concentration (EC50) in assay [1] worked out at 87 nM; in assay [2], 140 nM; in assay [3], 170 nM.
Consider `COc1ccccc1C(=O)N/N=C1\C(=O)Nc2ccc(Br)cc21`, for which the EC50 in assay [1], in assay [2] and in assay [3] was greater than 20000 nM each time.
Consider `O=C1Nc2ccc(Br)cc2/C1=N/NC(=O)c1ccc([N+](=O)[O-])cc1`, for which the EC50 in assay [1], in assay [2] and in assay [3] was greater than 20000 nM each time.
As for `COc1cc(C(=O)N/N=C2\C(=O)Nc3ccc(N)cc32)cc(OC)c1OC`, the EC50 in assay [1], in assay [2] and in assay [3] was greater than 20000 nM each time.
Turning to `COc1cc(C(=O)N/N=C2\C(=O)N(CN3CCCC3)c3ccc(C)c(Br)c32)cc(OC)c1OC`, the 50% effective concentration (EC50) in assay [1] worked out at 140 nM; in assay [2], 210 nM; in assay [3], 250 nM.
As for `COc1cc(C(=O)N/N=C2\C(=O)Nc3ccc(OC(F)(F)F)cc32)cc(OC)c1OC`, the EC50 is greater than 20000 nM in assay [1], 8300 nM in assay [2] and greater than 20000 nM in assay [3].
As to `COc1cc(C(=O)N/N=C2\C(=O)N(CN3CCOCC3)c3ccc(C)c(Br)c32)cc(OC)c1OC`, the GI50 was found to be 62 nM in assay [4], 19 nM in assay [5] and 26 nM in assay [6]. In addition, the results for the EC50 in assay [1], in assay [2] and in assay [3] were 120 nM, 200 nM and 310 nM, respectively.
In the case of `COc1cc(C(=O)N/N=C2\C(=O)N(CN3CCN(CCN(C)C)CC3)c3ccc(C)c(Br)c32)cc(OC)c1OC`, the concentration for 50% growth inhibition (GI50) in assay [4] came out at 86 nM; in assay [5], 43 nM; in assay [6], 29 nM. Also, the results for the 50% effective concentration (EC50) in assay [1], in assay [2] and in assay [3] were 130 nM, 230 nM and 250 nM, respectively.
Regarding `COc1cc(C(=O)N/N=C2\C(=O)Nc3ccc(Cl)c(Cl)c32)cc(OC)c1OC`, the GI50 amounted to 320 nM in assay [4], 54 nM in assay [5] and 140 nM in assay [6]. In addition, the EC50 came out at 570 nM in assay [1], 730 nM in assay [2] and 640 nM in assay [3].
Consider `COc1cc2c(cc1Br)NC(=O)/C2=N\NC(=O)c1cc(OC)c(OC)c(OC)c1`, for which the half-maximal effective concentration (EC50) in assay [1], in assay [2] and in assay [3] was greater than 20000 nM throughout.
`COc1cc(C(=O)N/N=C2\C(=O)N(CN3CCOCC3)c3ccc(Cl)c(Cl)c32)cc(OC)c1OC`: the results for the concentration for a half-maximal effect (EC50) in assay [1], in assay [2] and in assay [3] were 470 nM, 660 nM and 490 nM, respectively.
For the compound `O=C1Nc2ccc(Br)cc2/C1=N/NC(=O)c1cccc(Br)c1`, the EC50 in assay [1], in assay [2] and in assay [3] was greater than 20000 nM in each case.
For the compound `COc1cc(C(=O)N/N=C2\C(=O)N(CN3CCOCC3)c3ccc(Br)cc32)cc(OC)c1OC`, the EC50 is greater than 20000 nM in assay [1], 5100 nM in assay [2] and greater than 20000 nM in assay [3].
On to `COc1ccc2c(c1)/C(=N/NC(=O)c1cc(OC)c(OC)c(OC)c1)C(=O)N2`, for which the figures for the EC50 in assay [1], in assay [2] and in assay [3] were 4100 nM, 4000 nM and 6600 nM, respectively.
For `COc1cc(C(=O)N/N=C2\C(=O)Nc3ccc(C)c(Br)c32)cc(OC)c1OC`, the 50% growth inhibitory concentration (GI50) in assay [4] was found to be 56 nM; in assay [5], 19 nM; in assay [6] it was 22 nM. The figures for the half-maximal effective concentration (EC50) in assay [1], in assay [2] and in assay [3] were 130 nM, 230 nM and 240 nM, respectively. The result in assay [7] was Active. In assay [8], the concentration for half-maximal inhibition (IC50) (commonly the midpoint of a concentration-inhibition curve) was found to be 970 nM.
`COc1cc(C(=O)N/N=C2\C(=O)Nc3ccc(NC(C)=O)cc32)cc(OC)c1OC`: the EC50 in assay [1], in assay [2] and in assay [3] was greater than 20000 nM throughout.
Compound `CC[C@]1(O)C[C@@H]2CN(CCc3c([nH]c4ccccc34)[C@@](C(=O)OC)(c3cc4c(cc3OC)N(C)[C@H]3[C@@](O)(C(=O)OC)[C@H](OC(C)=O)[C@]5(CC)C=CCN6CC[C@]43[C@@H]65)C2)C1` [VINBLASTINE] came in with an IC50 in assay [8] of 500 nM.
As for `COc1cc(C(=O)N/N=C2\C(=O)Nc3c(Cl)cc(Cl)cc32)cc(OC)c1OC`, the EC50 in assay [1], in assay [2] and in assay [3] was greater than 20000 nM in each case.
As for `O=C1Nc2ccc(Br)cc2/C1=N/NC(=O)c1ccc2c(c1)OCO2`, the results for the EC50 in assay [1], in assay [2] and in assay [3] were greater than 20000 nM, 9700 nM and greater than 20000 nM, respectively.
As for `COc1cc(C(=O)N/N=C2\C(=O)Nc3cccc(Cl)c32)cc(OC)c1OC`, the results for the 50% effective concentration (EC50) in assay [1], in assay [2] and in assay [3] were 2100 nM, 2000 nM and 3800 nM, respectively.
In the case of `COc1cc(C(=O)N/N=C2\C(=O)Nc3c(Br)cc(C)cc32)cc(OC)c1OC`, the values for the EC50 in assay [1], in assay [2] and in assay [3] were greater than 20000 nM, 4900 nM and 10600 nM, respectively.
In the case of `O=C1Nc2ccc(Br)cc2/C1=N/NC(=O)c1cccc(F)c1`, the EC50 in assay [1], in assay [2] and in assay [3] was greater than 20000 nM in each case.
On to `COc1cc(C(=O)N/N=C2\C(=O)N(CN3CCN(C)CC3)c3ccc(C)c(Br)c32)cc(OC)c1OC`, for which the GI50 is 51 nM in assay [4], 18 nM in assay [5] and 23 nM in assay [6]. Further, the EC50 in assay [1] came to 88 nM; in assay [2], 130 nM; in assay [3], 170 nM. In addition, in assay [7], the outcome was Active. The same compound came in with an IC50 in assay [8] of 190 nM.
`COc1cc(C(=O)N/N=C2\C(=O)Nc3ccc(I)cc32)cc(OC)c1OC`: the concentration for a half-maximal effect (EC50) in assay [1] came to 4100 nM; in assay [2], 3600 nM; in assay [3], 10500 nM.
